Source: ChEMBL document CHEMBL1130323, “Synthesis and anti-HIV activity of novel N-1 side chain-modified analogs of 1-[(2-hydroxyethoxy)methyl]-6-(phenylthio)thymine (HEPT)” (J Med Chem, 1997)

What was measured:
MT4 = experiment: Effective concentration required to achieve 50% inhibition of HIV-1 multiplication in human T-4 lymphoblastoid cell line MT-4 IIIB; type: functional, cell-based
Outline: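 MT-4 cells infected with 50 TCID50 of HIV-1 IIIB and allowed 30 min adsorption, then washed. Cells were cultured with graded compound concentrations for 5 days. Protection from virus-induced cytopathogenicity was read by MTT reduction to formazan (OD 540 nm). IC50 was taken from a median effect plot. Means of at least two separate experiments.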

CEM-SS = experiment: Effective concentration required to achieve 50% inhibition of HIV-1 multiplication in human T-4 lymphoblastoid cell line CEM-SS/LAI; type: functional, cell-based
Outline: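 CEM-SS cells infected with 100 TCID50 of HIV-1 Lai and allowed 30 min adsorption, then free virus was washed off. Cells were cultured with graded compound concentrations for 5 days. Virus production was read as reverse transcriptase activity of virions in culture supernatants. IC50 was taken from a median effect plot. Means of at least two separate experiments.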

[1] = Concentration which reduces the cell viability by 50% (CEM-SS / MT-4); type: functional; conditions: Homo sapiens
Outline: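 Cytotoxicity measured on uninfected CEM-SS or MT-4 cells by MTT assay in the same experiment as the antiviral test, with cells cultured with graded compound concentrations for 5 days. Formazan read as OD at 540 nm. CC50 is the concentration reducing viability by 50%, calculated from a median effect plot. Means of at least two separate experiments.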

Structure (SMILES) | IC50 (MT4) | IC50 (CEM-SS) | CC50 [1]
Cc1c(Sc2ccccc2)n(COCCNC(=O)CCP(=O)(O)O)c(=O)[nH]c1=O | > 10000 nM | > 10000 nM | > 1000 nM
Cc1c(Sc2ccccc2)n(COCCNC(=O)CNCP(=O)(O)O)c(=O)[nH]c1=O | > 100000 nM | > 100000 nM | > 1000 nM
CCc1c(Sc2ccccc2)n(COCc2ccccc2)c(=O)[nH]c1=O | 5.9 nM |  | 
Cc1c(Sc2ccccc2)n(C/C=C/c2ccccc2)c(=O)[nH]c1=O | 2500 nM | 230 nM | > 1000 nM
Cc1c(Sc2ccccc2)n(C/C=C/c2cc3ccccc3o2)c(=O)[nH]c1=O | > 1000 nM | > 1000 nM | > 1000 nM
CCc1c(Sc2ccccc2)n(C/C=C/c2ccccc2)c(=O)[nH]c1=O | 190 nM | 16 nM | > 1000 nM
Cc1c(Sc2ccccc2)n(COCCI)c(=O)[nH]c1=O | > 10000 nM | 2200 nM | > 1000 nM
CCc1c(Sc2cc(C)cc(C)c2)n(COCc2ccccc2)c(=O)[nH]c1=O | 3.2 nM |  | 
CCc1c(Sc2cc(C)cc(C)c2)n(C/C=C/c2cccs2)c(=O)[nH]c1=O | 40 nM | 28 nM | > 1000 nM
Cc1c(Sc2ccccc2)n(COCCNC(=O)CCCl)c(=O)[nH]c1=O | 40000 nM | 11400 nM | > 1000 nM
Cc1c(Sc2ccccc2)n(COCCN2CCOCC2)c(=O)[nH]c1=O | > 100000 nM | > 100000 nM | > 1000 nM
Cc1c(Sc2ccccc2)n(C/C=C/C2CCCCC2)c(=O)[nH]c1=O | > 1000 nM | > 1000 nM | > 1000 nM
Cc1c(Sc2ccccc2)n(C/C=C/c2cccs2)c(=O)[nH]c1=O | > 1000 nM | 140 nM | > 1000 nM
Cc1c(Sc2ccccc2)n(COCCN(C(=O)c2ccccc2)C(=O)c2ccccc2)c(=O)[nH]c1=O | > 1000 nM | > 1000 nM | > 1000 nM
Cc1c(Sc2ccccc2)n(COCc2ccccc2)c(=O)[nH]c1=O | 740 nM | 90 nM | > 1000 nM
CCc1c(Sc2ccccc2)n(C/C=C/c2ccc([N+](=O)[O-])s2)c(=O)[nH]c1=O | > 1000 nM | 940 nM | > 1000 nM
Cc1c(Sc2ccccc2)n(COCCNC(=O)c2ccccc2)c(=O)[nH]c1=O | > 10000 nM | > 10000 nM | > 1000 nM
CCc1c(Sc2ccccc2)n(C/C=C/c2cccs2)c(=O)[nH]c1=O | 80 nM | 8 nM | > 1000 nM

Structure (SMILES) | IC50 (MT4) | IC50 (CEM-SS) | CC50 [1]
CCc1c(Sc2ccccc2)n(C/C=C/c2ccco2)c(=O)[nH]c1=O | 170 nM | 8 nM | > 1000 nM
Cc1c(Sc2ccccc2)n(COCCN2CCNCC2)c(=O)[nH]c1=O | > 10000 nM | > 10000 nM | > 1000 nM
Cc1c(Sc2ccccc2)n(COCCNc2ccccc2)c(=O)[nH]c1=O | 1000 nM | 55 nM | > 1000 nM
Cc1c(Sc2ccccc2)n(COCCN)c(=O)[nH]c1=O |  | 31000 nM | > 1000 nM
Cc1c(Sc2ccccc2)n(C/C=C/c2ccc([N+](=O)[O-])s2)c(=O)[nH]c1=O | > 1000 nM | > 1000 nM | > 1000 nM
Cc1c(Sc2ccccc2)n(COCCSc2ccccn2)c(=O)[nH]c1=O | > 1000 nM | 830 nM | > 1000 nM
CCc1c(Sc2cc(C)cc(C)c2)n(C/C=C/c2ccccc2)c(=O)[nH]c1=O |  | 31 nM | > 1000 nM
Cc1c(Sc2ccccc2)n(COCCN(CC#N)CC#N)c(=O)[nH]c1=O | > 100000 nM | 27500 nM | > 1000 nM
CCc1c(Sc2cc(C)cc(C)c2)n(C/C=C/c2ccco2)c(=O)[nH]c1=O | 40 nM | 10 nM | > 1000 nM
Cc1c(Sc2ccccc2)n(C/C=C/c2ccco2)c(=O)[nH]c1=O | > 1000 nM | 330 nM | > 1000 nM
Cc1c(Sc2ccccc2)n(COCCBr)c(=O)[nH]c1=O | 2800 nM | 760 nM | > 1000 nM
CCc1c(Sc2ccccc2)n(C/C=C/c2cc3ccccc3o2)c(=O)[nH]c1=O | > 1000 nM | 38 nM | > 1000 nM
Cc1c(Sc2ccccc2)n(COCCN(c2ccccc2)c2ccccc2)c(=O)[nH]c1=O | > 10000 nM | 8750 nM | > 1000 nM
Cc1c(Sc2ccccc2)n(COCCSc2ccccc2)c(=O)[nH]c1=O |  | > 1000 nM | > 1000 nM
Cc1c(Sc2ccccc2)n(C/C=C/c2cccnc2)c(=O)[nH]c1=O | 100 nM | 150 nM | > 1000 nM
Cc1c(Sc2ccccn2)n(COCCSc2ccccn2)c(=O)[nH]c1=O | 8000 nM | 440 nM | > 1000 nM
Cc1c(Sc2ccccn2)n(COCCSc2ccccc2)c(=O)[nH]c1=O | > 1000 nM | 1000 nM | > 1000 nM
Cc1c(Sc2ccccc2)n(COCCO)c(=O)[nH]c1=O [HEPT] | 11000 nM | 2000 nM | > 1000 nM
